ChEMBL document CHEMBL4813947, “New dual ATP-competitive inhibitors of bacterial DNA gyrase and topoisomerase IV active against ESKAPE pathogens” (Eur J Med Chem, 2021)
Values after ≈ are worked out from the molar mass of the structure shown.

Legend:
[1] = Inhibition of Staphylococcus aureus topoisomerase assessed as reduction in relaxation of supercoiled pNO1 DNA measured after 30 mins by fluorescence assay
How it was run: (§1)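 Enzyme run per an earlier-reported procedure; IC50 fitted from seven inhibitor concentrations, mean of three independent measurements.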

[2] = system: Staphylococcus aureus; experiment: Antibacterial activity against Staphylococcus aureus ATCC 29213 assessed as inhibition of bacterial growth by CLSI protocol based broth microdilution assay; type: functional
[3] = system: Staphylococcus aureus; experiment: Antibacterial activity against methicillin-resistant Staphylococcus aureus ATCC 43300 assessed as inhibition of bacterial growth by CLSI protocol based broth microdilution assay; type: functional
How it was run: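 Minimum inhibitory concentration by standard serial broth microdilution following CLSI guidelines. Medium was MHBII broth (22 g/L powder: beef extract, casein acid hydrolysate, starch), with MHBII agar (14 g agar per L broth). Where noted, assayed without and with efflux pump substrate phenylalanine-arginine β-naphthylamide (PAβN).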

[4] = system: Enterococcus faecalis; experiment: Antibacterial activity against Enterococcus faecalis ATCC 29212 assessed as inhibition of bacterial growth by CLSI protocol based broth microdilution assay; type: functional
[5] = system: Acinetobacter baumannii; experiment: Antibacterial activity against Acinetobacter baumannii ATCC 17978 assessed as inhibition of bacterial growth by CLSI protocol based broth microdilution assay; type: functional
[6] = system: Pseudomonas aeruginosa; experiment: Antibacterial activity against Pseudomonas aeruginosa ATCC 27853 assessed as inhibition of bacterial growth by CLSI protocol based broth microdilution assay; type: functional
[7] = system: Klebsiella pneumoniae; experiment: Antibacterial activity against Klebsiella pneumoniae ATCC 10031 assessed as inhibition of bacterial growth by CLSI protocol based broth microdilution assay; type: functional
[8] = system: Escherichia coli; experiment: Antibacterial activity against Escherichia coli ATCC 25922 assessed as inhibition of bacterial growth by CLSI protocol based broth microdilution assay; type: functional
[9] = Inhibition of Escherichia coli topoisomerase assessed as reduction in relaxation of supercoiled pNO1 DNA measured after 30 mins by fluorescence assay; how it was run: as §1
[10] = target: DNA gyrase (Staphylococcus aureus, UniProt P0A0K8+P20831); experiment: Inhibition of Staphylococcus aureus DNA gyrase assessed reduction in supercoiling of relaxed pNO1 DNA measured after 30 mins by fluorescence assay
[11] = target: DNA gyrase (Escherichia coli, UniProt P0AES4+P0AES6); experiment: Inhibition of Escherichia coli DNA gyrase assessed as reduction in supercoiling of relaxed pNO1 DNA measured after 30 mins by fluorescence assay

Sequence of DNA gyrase (Staphylococcus aureus, UniProt P0A0K8+P20831) (P0A0K8 whole entry): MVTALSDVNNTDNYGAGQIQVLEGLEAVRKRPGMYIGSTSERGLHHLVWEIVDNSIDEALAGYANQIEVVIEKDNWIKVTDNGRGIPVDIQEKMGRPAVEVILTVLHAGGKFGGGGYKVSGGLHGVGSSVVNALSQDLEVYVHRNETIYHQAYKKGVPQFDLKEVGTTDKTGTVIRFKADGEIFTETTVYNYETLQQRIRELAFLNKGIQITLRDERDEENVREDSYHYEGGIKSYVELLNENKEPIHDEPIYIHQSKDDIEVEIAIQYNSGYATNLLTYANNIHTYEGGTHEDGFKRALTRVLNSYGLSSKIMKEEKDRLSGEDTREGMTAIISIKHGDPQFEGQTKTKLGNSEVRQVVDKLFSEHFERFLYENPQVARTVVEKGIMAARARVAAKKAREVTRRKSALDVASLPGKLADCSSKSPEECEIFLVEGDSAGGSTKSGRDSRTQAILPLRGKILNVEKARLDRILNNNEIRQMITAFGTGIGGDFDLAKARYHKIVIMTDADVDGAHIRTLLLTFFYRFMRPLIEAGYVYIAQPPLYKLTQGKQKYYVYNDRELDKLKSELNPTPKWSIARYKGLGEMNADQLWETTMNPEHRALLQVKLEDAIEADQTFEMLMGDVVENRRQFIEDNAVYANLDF
Sequence of DNA gyrase (Staphylococcus aureus, UniProt P0A0K8+P20831) (P20831 whole entry): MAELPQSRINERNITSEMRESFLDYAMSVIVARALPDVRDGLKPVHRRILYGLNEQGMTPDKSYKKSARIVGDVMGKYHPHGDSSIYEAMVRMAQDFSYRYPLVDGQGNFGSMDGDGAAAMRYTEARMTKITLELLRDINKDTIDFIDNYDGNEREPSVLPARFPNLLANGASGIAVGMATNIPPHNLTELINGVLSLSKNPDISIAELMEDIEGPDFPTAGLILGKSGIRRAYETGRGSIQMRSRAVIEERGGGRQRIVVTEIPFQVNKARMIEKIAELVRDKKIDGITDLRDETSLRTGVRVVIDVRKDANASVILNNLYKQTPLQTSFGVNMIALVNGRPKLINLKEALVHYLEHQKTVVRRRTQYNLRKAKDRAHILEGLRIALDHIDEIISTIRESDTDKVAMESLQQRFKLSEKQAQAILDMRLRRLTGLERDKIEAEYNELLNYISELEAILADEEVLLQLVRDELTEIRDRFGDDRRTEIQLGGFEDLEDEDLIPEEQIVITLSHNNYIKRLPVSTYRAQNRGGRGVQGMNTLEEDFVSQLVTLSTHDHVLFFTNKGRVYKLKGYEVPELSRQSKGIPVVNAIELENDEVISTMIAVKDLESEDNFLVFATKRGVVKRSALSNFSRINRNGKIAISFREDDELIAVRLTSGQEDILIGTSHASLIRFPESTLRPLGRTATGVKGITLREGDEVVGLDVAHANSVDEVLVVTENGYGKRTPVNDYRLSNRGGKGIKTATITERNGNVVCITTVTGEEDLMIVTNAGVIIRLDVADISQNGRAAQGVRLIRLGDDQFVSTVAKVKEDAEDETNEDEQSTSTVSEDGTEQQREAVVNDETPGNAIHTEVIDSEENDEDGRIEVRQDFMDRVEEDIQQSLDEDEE

| Structure (SMILES) | IC50 [1] [nM] | MIC [2] [µg/mL] | MIC [3] [µg/mL] | MIC [4] [µg/mL] | MIC [5] [µg/mL] | MIC [6] [µg/mL] | MIC [7] [µg/mL] | MIC [8] [µg/mL] | IC50 [9] [nM] | IC50 [10] [nM] | IC50 [11] [nM] |
| --- | --- | --- | --- | --- | --- | --- | --- | --- | --- | --- | --- |
| Cc1[nH]c(C(=O)Nc2nc3c(OCc4ccccc4)cc(C(=O)O)cc3s2)c(Cl)c1Cl | 68 | 0.5 (≈ 1.05 µM) | 0.0625 (≈ 0.131 µM) | < 0.0212 | 2 (≈ 4.2 µM) | 2 (≈ 4.2 µM) | 1 (≈ 2.1 µM) | 16 (≈ 33.6 µM) | – | – | – |
| Cc1[nH]c(C(=O)Nc2nc3c(OCc4ccccc4)cc(C(N)=O)cc3s2)c(Cl)c1Cl | > 1000 | – | – | – | – | – | – | – | > 1000 | > 1000 | – |
| O=C(NO)c1ccc2nc(NC(=O)c3cc(Br)c(Br)[nH]3)sc2c1 | > 1000 | – | – | – | – | – | – | – | > 1000 | > 1000 | – |
| Cc1[nH]c(C(=O)Nc2nc3ccc(C(N)=O)cc3s2)c(Cl)c1Cl | 320 | – | – | – | – | – | – | – | 490 | 59 | – |
| Cc1[nH]c(C(=O)Nc2nc3ccc(C#N)cc3s2)c(Cl)c1Cl | > 1000 | – | – | – | – | – | – | – | > 1000 | > 1000 | > 1000 |
| Cc1[nH]c(C(=O)Nc2nc3c(OCc4ccc(C(=O)O)cc4)cc(C(=O)O)cc3s2)c(Cl)c1Cl | 12 | – | – | – | – | – | – | – | 260 | < 10 | < 10 |
| Cc1[nH]c(C(=O)Nc2nc3cc(C(=O)O)ccc3s2)c(Cl)c1Cl | > 1000 | – | – | – | – | – | – | – | > 1000 | > 1000 | – |
| COc1ccc2nc(NC(=O)c3[nH]c(C)c(Cl)c3Cl)sc2c1 | > 1000 | – | – | – | – | – | – | – | > 1000 | > 1000 | > 1000 |
| Cc1[nH]c(C(=O)Nc2nc3cc(O)c(C(=O)O)cc3s2)c(Cl)c1Cl | 46 | 16 (≈ 41.4 µM) | 4 (≈ 10.4 µM) | 1 (≈ 2.59 µM) | > 64 | > 64 | 8 (≈ 20.7 µM) | > 64 | 95 | 61 | < 10 |
| COc1cc(C(=O)O)cc2sc(NC(=O)c3[nH]c(C)c(Cl)c3Cl)nc12 | 390 | 2 (≈ 5 µM) | 0.5 (≈ 1.25 µM) | 0.25 (≈ 0.625 µM) | 16 (≈ 40 µM) | 64 (≈ 160 µM) | 2 (≈ 5 µM) | 64 (≈ 160 µM) | 160 | 44 | < 10 |
| Cc1[nH]c(C(=O)N(c2nc3ccc(C(=O)O)cc3s2)C(C)C)c(Cl)c1Cl | > 1000 | – | – | – | – | – | – | – | > 1000 | > 1000 | – |
| Cc1[nH]c(C(=O)Nc2nc3c(OCc4cccs4)cc(C(=O)O)cc3s2)c(Cl)c1Cl | 88 | 0.0625 (≈ 0.13 µM) | 0.5 (≈ 1.04 µM) | 0.0163 (≈ 0.0338 µM) | 1 (≈ 2.07 µM) | 4 (≈ 8.29 µM) | 4 (≈ 8.29 µM) | 8 (≈ 16.6 µM) | 300 | < 10 | < 10 |
| Cc1[nH]c(C(=O)Nc2nc3c(F)cc(C(=O)O)cc3s2)c(Cl)c1Cl | 240 | 0.5 (≈ 1.29 µM) | 0.0625 (≈ 0.161 µM) | 0.0625 (≈ 0.161 µM) | 8 (≈ 20.6 µM) | 64 (≈ 165 µM) | 4 (≈ 10.3 µM) | 16 (≈ 41.2 µM) | 200 | 17 | < 10 |
| O=C(O)c1cc(O)c2nc(NC(=O)c3cc(Br)c(Br)[nH]3)sc2c1 | 240 | – | – | – | – | – | – | – | 180 | 170 | – |
| Cc1[nH]c(C(=O)Nc2nc3ccc(-c4nnn[nH]4)cc3s2)c(Cl)c1Cl | 270 | 16 (≈ 40.6 µM) | 16 (≈ 40.6 µM) | 1 (≈ 2.54 µM) | > 64 | > 64 | 16 (≈ 40.6 µM) | > 64 | 660 | 25 | < 10 |
| Cc1[nH]c(C(=O)Nc2nc3c(OCc4ccccc4)cc(-c4nnn[nH]4)cc3s2)c(Cl)c1Cl | 89 | 4 (≈ 7.99 µM) | 4 (≈ 7.99 µM) | 0.125 (≈ 0.25 µM) | > 64 | > 64 | > 64 | > 64 | – | 26 | – |
| Cc1[nH]c(C(=O)Nc2nc3ccc(C(=O)NO)cc3s2)c(Cl)c1Cl | > 1000 | 64 (≈ 166 µM) | 32 (≈ 83.1 µM) | 0.5 (≈ 1.3 µM) | > 64 | > 64 | > 64 | > 64 | > 1000 | 720 | – |
| Cc1[nH]c(C(=O)Nc2nc3c(OCc4ccccc4)cc(C#N)cc3s2)c(Cl)c1Cl | > 1000 | – | – | – | – | – | – | – | > 1000 | > 1000 | > 1000 |
| Cc1[nH]c(C(=O)Nc2nc3ccc(C(=O)NCC#N)cc3s2)c(Cl)c1Cl | > 1000 | – | – | – | – | – | – | – | > 1000 | 310 | – |
| Cc1[nH]c(C(=O)Nc2nc3ccc(C(=O)O)cc3s2)c(Cl)c1Cl | 66 | 1 (≈ 2.7 µM) | 0.125 (≈ 0.338 µM) | 0.125 (≈ 0.338 µM) | 4 (≈ 10.8 µM) | 8 (≈ 21.6 µM) | 1 (≈ 2.7 µM) | 4 (≈ 10.8 µM) | 500 | – | – |
| Cc1[nH]c(C(=O)Nc2nc3c(OCCN4CCOCC4)cc(C(=O)O)cc3s2)c(Cl)c1Cl | 66 | – | – | – | – | – | – | – | 220 | 17 | < 10 |
| Cc1[nH]c(C(=O)Nc2nc3c(OCCN4CCOCC4)cc(C(=O)NCC#N)cc3s2)c(Cl)c1Cl | 520 | – | – | – | – | – | – | – | > 1000 | 100 | < 10 |
| O=C(O)c1ccc2nc(NC(=O)c3cc(Cl)c(Cl)[nH]3)sc2c1 | > 1000 | – | – | – | – | – | – | – | 280 | 500 | – |
| O=C(O)c1ccc2nc(NC(=O)c3cc(Br)c(Br)[nH]3)sc2c1 | 300 | – | – | – | – | – | – | – | > 1000 | > 1000 | – |
| Cc1[nH]c(C(=O)Nc2nc3c(OCCN)cc(C(=O)O)cc3s2)c(Cl)c1Cl | 160 | – | – | – | – | – | – | – | > 1000 | 48 | < 10 |
| Cc1[nH]c(C(=O)N(c2nc3ccc(C(=O)O)cc3s2)C2CC2)c(Cl)c1Cl | > 1000 | 2 (≈ 4.87 µM) | 2 (≈ 4.87 µM) | 0.25 (≈ 0.609 µM) | > 64 | > 64 | 64 (≈ 156 µM) | > 64 | > 1000 | > 1000 | – |
| Cc1[nH]c(C(=O)Nc2nc3c(OCc4cccc(F)c4)cc(C(=O)O)cc3s2)c(Cl)c1Cl | < 10 | 0.0625 (≈ 0.126 µM) | 0.0625 (≈ 0.126 µM) | 0.001 (≈ 0.00202 µM) | 2 (≈ 4.05 µM) | 64 (≈ 129 µM) | > 64 | – | – | < 10 | – |
| Cc1[nH]c(C(=O)Nc2nc3c(OCc4cccc(C(=O)O)c4)cc(C(=O)O)cc3s2)c(Cl)c1Cl | 13 | – | – | – | – | – | – | – | 170 | < 10 | < 10 |
